Experiment [1] has as its target T1, Prostaglandin E synthase (Homo sapiens) (UniProt O14684).
T1 sequence (whole entry): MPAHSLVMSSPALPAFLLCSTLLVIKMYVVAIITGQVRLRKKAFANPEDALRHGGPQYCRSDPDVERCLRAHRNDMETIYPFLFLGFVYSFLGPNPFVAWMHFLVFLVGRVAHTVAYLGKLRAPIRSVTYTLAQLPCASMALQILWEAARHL
The experiment in a line: Inhibition of mPGES1 in IL1beta-stimulated human A549 cell microsomes assessed as residual activity at 10 uM using PGH2 as substrate preincubated for 15 mins followed by substrate addition and measured after 1 min by RP-HPLC analysis relative to control. A digest of the protocol: (§1)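 mPGES-1 source was microsomes from A549 cells treated 48 h with IL-1β (1 ng ml–1), obtained by sonication and differential centrifugation (10 000×g, then 174 000×g, 4 °C). Microsomes diluted in 0.1 M potassium phosphate pH 7.4 with 2.5 mM glutathione. Compound or DMSO vehicle added for 15 min at 4 °C; 20 μM PGH2 then reacted 1 min at 4 °C. Stopped with FeCl2/citric acid containing 11β-PGE2; PGE2 measured by SPE and RP-HPLC.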

Experiment [2] deals with T2, Polyunsaturated fatty acid 5-lipoxygenase (Homo sapiens) (UniProt P09917).
T2 sequence (whole entry): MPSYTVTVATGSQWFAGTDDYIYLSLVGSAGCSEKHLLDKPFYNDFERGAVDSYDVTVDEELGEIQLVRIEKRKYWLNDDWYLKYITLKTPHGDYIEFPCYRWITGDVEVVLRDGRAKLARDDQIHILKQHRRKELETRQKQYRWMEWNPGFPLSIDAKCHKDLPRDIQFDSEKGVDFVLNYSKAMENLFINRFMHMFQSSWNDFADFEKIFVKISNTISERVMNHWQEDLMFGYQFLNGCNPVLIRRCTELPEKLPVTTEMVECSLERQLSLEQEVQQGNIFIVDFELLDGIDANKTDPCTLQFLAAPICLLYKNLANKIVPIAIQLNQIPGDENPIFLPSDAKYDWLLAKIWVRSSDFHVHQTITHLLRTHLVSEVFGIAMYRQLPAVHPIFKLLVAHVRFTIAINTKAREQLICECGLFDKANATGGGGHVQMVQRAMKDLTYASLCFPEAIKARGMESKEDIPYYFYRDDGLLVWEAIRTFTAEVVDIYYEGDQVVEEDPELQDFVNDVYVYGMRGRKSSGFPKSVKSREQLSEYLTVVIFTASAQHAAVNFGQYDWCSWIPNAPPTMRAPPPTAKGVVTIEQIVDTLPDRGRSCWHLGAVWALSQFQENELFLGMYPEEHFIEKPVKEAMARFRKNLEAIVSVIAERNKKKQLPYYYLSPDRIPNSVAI
The experiment in a line: Inhibition of 5-LO in human neutrophils assessed as residual activity at 10 uM using arachidonic acid as substrate preincubated for 10 mins followed by substrate addition and measured after 10 mins by RP-HPLC analysis. A digest of the protocol: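 Freshly isolated human peripheral-blood neutrophils at 5 × 10^6 cells per ml in PBS pH 7.4 with 1 mM CaCl2 and 1 mg mL–1 glucose. Cells pre-treated 10 min with compound in DMSO (final 0.1%). Stimulated with 2.5 μM Ca2+ ionophore A23187 plus 20 μM arachidonic acid for 10 min at 37 °C, then stopped on ice with methanol. After C18 solid-phase extraction, LTB4 all-trans isomers and 5-H(P)ETE quantified by RP-HPLC against PGB1 internal standard.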

Experiment [3] concerns the target T3, Prostaglandin E synthase (Homo sapiens, UniProt O14684).
T3 sequence (O14684 whole entry): T1 sequence (whole entry)
The experiment in a line: Inhibition of mPGES1 in IL1beta-stimulated human A549 cell microsomes using PGH2 as substrate preincubated for 15 mins followed by substrate addition and measured after 1 min by RP-HPLC analysis. A digest of the protocol:
as §1

A word on the IC50: it is the point on the concentration scale where inhibition reaches its midpoint.

Turning to `Cc1sc2ncn(CC(=O)Nc3ccc(Oc4ccccc4)cc3)c(=O)c2c1-c1ccccc1`, the Activity in experiment [1] amounted to 82.6%.

As to `CCOc1ccc(C2C(C(=O)c3cc4ccccc4o3)=C(O)C(=O)N2c2nnc(SCc3ccc(Cl)cc3)s2)cc1OC` (configuration not stated), the Activity in experiment [2] came out at 92.5%; in experiment [1], 30.5%. The compound also gave an IC50 in experiment [3] of 3700 nM.

Turning to `CC(=O)N[C@H]1[C@H](Oc2ccc(Nc3nc(-c4ccc(Cl)cc4)nc4ccccc34)cc2)O[C@H](CO)[C@@H](O)[C@H]1O`, the Activity in experiment [1] was found to be 80.1%.

Consider `O=C(C1=C(O)C(=O)N(c2ncc(S(=O)(=O)c3ccc([N+](=O)[O-])cc3)s2)C1c1cccc(Cl)c1)c1ccc(Cl)cc1` (configuration not stated), for which the Activity in experiment [2] was 56.6%; in experiment [1], 25%. Besides, the IC50 in experiment [3] was found to be 1900 nM.

As to `COc1ccc(C(=O)N/C(=C\c2ccc(-c3ccccc3Cl)o2)C(=O)NCCCO)cc1`, the Activity in experiment [1] worked out at 72.1%.

As to `CCOc1ccc(N2CC(c3nc4ccccc4n3CCOc3ccc(Cl)cc3)CC2=O)cc1` (configuration not stated), in experiment [1], the Activity is 65.3%.

`COc1ccc(C(=O)N/C(=C\c2ccc(-c3cccc(C(F)(F)F)c3)o2)C(=O)NC(C)(C)C)cc1`: the Activity in experiment [1] was 88.6%.

Turning to `CCOC(=O)C1CCCN(c2nc3c(C)cccn3c(=O)c2/C=C(\C#N)C(=O)NCc2ccccc2)C1` (configuration not stated), the Activity in experiment [1] is 86.8%.

Source of the values: ChEMBL document CHEMBL4480369, “Discovery of 3-hydroxy-3-pyrrolin-2-one-based mPGES-1 inhibitors using a multi-step virtual screening protocol” (Medchemcomm, 2018).
